Key:
Format in all cases: functional
Trametes versicolor = test: Antifungal activity against Trametes versicolor BCRC 35253 wood decay fungi assessed as reduction of fungi mycelium growth at 100 ug/ml
How it was run: (§1)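 Fungi kept on potato dextrose agar at 4 °C. Samples dissolved in 150 μL ethanol and mixed into 15 mL PDA to give the final concentration. A 5 mm mycelial plug from the culture edge was placed centrally on each 9-cm plate. Plates were held in the dark at 26 ± 2 °C and 70% RH. Antifungal index was scored once control plates without test material were fully overgrown.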

Gloeophyllum trabeum = test: Antifungal activity against Gloeophyllum trabeum BCRC 31614 (wood decay fungi) assessed as reduction of fungi mycelium growth at 100 ug/ml; how it was run: as §1
Lenzites betulinus = test: Antifungal activity against Lenzites betulinus BCRC 35296 assessed as reduction of fungi mycelium growth at 100 ug/ml; how it was run: as §1
Laetiporus sulphureus = test: Antifungal activity against Laetiporus sulphureus BCRC 35305 (wood decay fungi) assessed as reduction of fungi mycelium growth at 100 ug/ml; how it was run: as §1

SMILES	inhibition at 100 µg/mL (Trametes versicolor) [%]	inhibition at 100 µg/mL (Gloeophyllum trabeum) [%]	inhibition at 100 µg/mL (Lenzites betulinus) [%]	inhibition at 100 µg/mL (Laetiporus sulphureus) [%]
CC1=C[C@H]2[C@H](C(C)C)CC[C@](C)(O)[C@H]2CC1 [T-MUUROLOL]	39.5	100	100	100
CC1=C[C@@H]2[C@@H](CC1)[C@@](C)(O)CC[C@H]2C(C)C [T-CADINOL]	51.4	100	100	100
CCCCCCCCCC[N+](C)(C)CCCCCCCCCC [DIDECYLDIMETHYLAMMONIUM CHLORIDE]	100	100	100	100
C[C@@H]1CC[C@H]2C(C)(C)[C@H]3C[C@@]12CC[C@@]3(C)O [CEDROL]	74.8	68.3	95.5	100
C=CC(=C)CC[C@@H]1[C@@]2(C)CCCC(C)(C)[C@@H]2CC[C@@]1(C)O [ISOABIENOL]	27.8	6.8	25.6	8.2

— ChEMBL document CHEMBL3045566, “Phytochemicals from Cunninghamia konishii Hayata act as antifungal agents” (2012)
